Assay results pooled from the literature.
Compare with care: the assays were run in different laboratories.
Target: Serine/threonine-protein kinase BRSK1 (BRSK1, Homo sapiens, UniProt Q8TDC3)
Residues used in one study (Q8TDC3 1-778): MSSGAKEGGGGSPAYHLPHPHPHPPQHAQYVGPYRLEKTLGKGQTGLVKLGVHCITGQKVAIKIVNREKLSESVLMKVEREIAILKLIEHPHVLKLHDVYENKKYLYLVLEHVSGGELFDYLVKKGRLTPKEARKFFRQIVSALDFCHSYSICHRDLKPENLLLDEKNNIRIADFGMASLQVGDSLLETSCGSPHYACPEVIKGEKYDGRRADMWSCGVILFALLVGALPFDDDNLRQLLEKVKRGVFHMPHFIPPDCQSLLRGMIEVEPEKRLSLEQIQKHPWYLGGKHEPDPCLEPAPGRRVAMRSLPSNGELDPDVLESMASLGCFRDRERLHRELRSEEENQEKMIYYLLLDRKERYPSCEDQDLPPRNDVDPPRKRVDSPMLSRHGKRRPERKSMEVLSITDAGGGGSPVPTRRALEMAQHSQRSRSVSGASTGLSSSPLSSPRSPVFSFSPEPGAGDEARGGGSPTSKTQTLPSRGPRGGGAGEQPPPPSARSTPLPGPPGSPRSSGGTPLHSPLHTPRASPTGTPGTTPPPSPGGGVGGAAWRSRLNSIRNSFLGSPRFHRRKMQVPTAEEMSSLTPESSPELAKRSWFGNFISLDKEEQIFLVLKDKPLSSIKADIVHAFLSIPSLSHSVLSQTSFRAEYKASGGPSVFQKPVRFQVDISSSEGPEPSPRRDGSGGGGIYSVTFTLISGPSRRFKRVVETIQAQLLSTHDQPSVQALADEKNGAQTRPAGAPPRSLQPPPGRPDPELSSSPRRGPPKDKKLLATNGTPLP

| SMILES | test | setting | endpoint | result |
| --- | --- | --- | --- | --- |
| COc1ncccc1-c1cnn2ccc(N3CCN(C(=O)OC(C)C)CC3)nc12 | binding, competition with immobilised ligand | 1 µM | remaining binding | 93% |
| CC(C)(C)c1cc(C=C(C#N)C#N)cc(Br)c1O | enzyme activity, inhibitor | 0.5 µM | remaining activity | 94% |
| Cn1cc(-c2cccc(N3CCc4c(sc5c4CC(C)(C)C5)C3=O)c2CO)cc(Nc2ccncn2)c1=O | enzyme activity, inhibitor | 1 µM | inhibition | 3% |
| Cn1cncc1[C@@](O)(COc1ccc(C#N)cc1-c1ccc(OC(F)(F)F)cc1)c1ccc(C#N)cc1 | cell-free assay, competition with immobilised ligand | 1 µM | remaining binding | 86% |
| Cc1nn(C)cc1-c1nc2c(N3CCN(Cc4ccc(Cl)cc4)CC3)c(Cl)cnc2[nH]1 | binding, competition with immobilised ligand | 1 µM | remaining binding | 100% |
| Cn1cc(-c2cc(F)cc(N3CCn4c(cc5c4CCCC5)C3=O)c2CO)cc(Nc2ccc(N3CCN(C4COC4)CC3)cn2)c1=O | enzyme activity, inhibitor | 0.1 µM | inhibition | 12% |
| Nc1ncc(-c2nc(N3CCOCC3)nc(N3CCOCC3)n2)c(C(F)F)n1 | binding, competition with immobilised ligand | 10 µM | remaining binding | 91% |
| N#CC1(c2ccccn2)CCN(Cc2cc(C(=O)O)c(=O)n3ccccc23)CC1 | cell-free assay, competition with immobilised ligand | 1 µM | remaining binding | 100% |
| O=c1[nH]c2ccccc2n1C1CCN(Cc2ccc(-c3[nH]c4cc5ncnc5cc4nc3-c3ccccc3)cc2)CC1 | cell-free assay | 0.5 µM | remaining signal | 98.3% |
